From ChEMBL document CHEMBL1124298, “Synthesis and antineoplastic activity of 5-aryl-2,3-dihydropyrrolo[2,1-b]thiazole-6,7-dimethanol 6,7-bis(isopropylcarbamates)” (J Med Chem, 1988)

tested on: HL-60; assay: Growth inhibitory activity against HL-60 human promyelocytic leukemia cell line relative to NSC-278214; type: functional; conditions: not given

Point of comparison: `CC(C)NC(=O)OCc1c(COC(=O)NC(C)C)c(-c2ccc(Cl)c(Cl)c2)n2c1CCC2`, Potency 1. Against it:
- CC(C)NC(=O)OCc1c(COC(=O)NC(C)C)c(-c2ccc(F)cc2)n2c1SCC2 — lower, 0.94
- CC(C)NC(=O)OCc1c(COC(=O)NC(C)C)c(-c2ccc(Cl)c(Cl)c2)n2c1SCC2 — lower, 0.79
- CC(C)NC(=O)OCc1c(COC(=O)NC(C)C)c(-c2ccc(Cl)cc2)n2c1SCC2 — higher, 1.76
- CC(C)NC(=O)OCc1c(COC(=O)NC(C)C)c(-c2ccccc2)n2c1SCC2 — the same, 1

In the case of `CC(C)NC(=O)OCc1ccccc1COC(=O)NC(C)C`, the Potency is reported as <0.005.

tested on: HL-60; assay: Concentration required to reduce cell number (HL-60 human promyelocytic leukemia cell line) on day 7 by 50%; type: functional, cell-based; conditions: HL-60, 168 h
Outline: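 HL-60 cells were grown in RPMI 1640 with 10% heat-inactivated FBS at 37 °C in humidified 10% CO2, resuspended at 10⁵/mL, and given drug. Drug was dissolved in DMSO, with at most 0.2% DMSO in the culture. Cells were counted by Coulter counter on day 7. IC50 is the concentration that reduced cell number by 50%. Values are from three experiments.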

Point of comparison: `CC(C)NC(=O)OCc1c(COC(=O)NC(C)C)c(-c2ccc(Cl)cc2)n2c1SCC2`, IC50 850 nM. Against it:
- CC(C)NC(=O)OCc1c(COC(=O)NC(C)C)c(-c2ccc(Cl)c(Cl)c2)n2c1CCC2 — 1.8-fold higher, 1500 nM
- CC(C)NC(=O)OCc1ccccc1COC(=O)NC(C)C — higher, > 300000 nM
- CC(C)NC(=O)OCc1c(COC(=O)NC(C)C)c(-c2ccc(F)cc2)n2c1SCC2 — 1.9-fold higher, 1600 nM
- CC(C)NC(=O)OCc1c(COC(=O)NC(C)C)c(-c2ccc(Cl)c(Cl)c2)n2c1SCC2 — 2.2-fold higher, 1900 nM
- CC(C)NC(=O)OCc1c(COC(=O)NC(C)C)c(-c2ccccc2)n2c1SCC2 — 1.8-fold higher, 1500 nM
